Laboratory results published in ChEMBL document CHEMBL5032499, “A Druglike Small Molecule that Targets r(CCUG) Repeats in Myotonic Dystrophy Type 2 Facilitates Degradation by RNA Quality Control Pathways” (J Med Chem, 2021).
Calls of active or inactive are those of the source. No cut-off for these calls is given here.

Tests used:
[1] = Induction of disruption of r(CCUG)12-MBNL1 complex (unknown origin) incubated for 15 mins by TR-FRET assay; design: species or system Homo sapiens
Procedure, shortened: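 Biotinylated r(CCUG)12 was folded at 60 °C for 5 min in 20 mM HEPES pH 7.5, 110 mM KCl, 10 mM NaCl. It was then brought to assay buffer (plus 2 mM MgCl2, 2 mM CaCl2, 5 mM DTT, 0.1% BSA, 0.5% Tween-20) and preincubated 15 min with MBNL1-His6 (final 80 nM RNA, 60 nM protein). Compound was added for 15 min, then streptavidin-XL665 (40 nM) and anti-His6-Tb (0.44 ng/μL) for 30 min at room temperature. TR-FRET 545/665 ratios were read; IC50 was taken from dose-response fits.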

[2] = species: Homo sapiens; assay: Inhibition of r(CCUG)12-MBNL1 complex formation (unknown origin) assessed as rescue of IR exon 11 splicing defect at 5 uM by RT-PCR analysis; design: scale not given: the % may be the effect or the level left
Procedure, shortened: (§1)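 DM2 patient fibroblasts were treated at ~40% confluency for 48 h. About 1 μg of total RNA was reverse transcribed, and IR exon 11 was PCR-amplified for 35 cycles (95 °C/58 °C/72 °C). Products were resolved on 2% agarose stained with ethidium bromide and quantified by densitometry. Percent rescue was calculated as (DM2 untreated − treated exclusion)/(DM2 untreated − WT exclusion) × 100.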

[3] = test system: Fibroblast; assay: Cytotoxicity against DM2 patient derived fibroblast assessed as cell viability at 5 uM incubated for 48 hrs by Cell Titre-Glo assay; format: cell-based; conditions: human
Procedure, shortened: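 DM2 patient-derived fibroblasts were grown in high-glucose DMEM with 20% FBS at 37 °C, 5% CO2. After 48 h of compound treatment, viability was read as CellTiter-Glo luminescence after 10 min at room temperature (n = 6 replicates, one independent experiment).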

[4] = species: Homo sapiens; assay: Inhibition of r(CCUG)12-MBNL1 complex formation (unknown origin) assessed as rescue of IR exon 11 splicing defect at 1 uM by RT-PCR analysis; design: scale not given: the % may be the effect or the level left; procedure, shortened: as §1
[5] = Binding affinity to r(CCUG)12 (unknown origin) assessed as apparent dissociation constant incubated for 30 mins by microscale thermophoresis; design: species or system Homo sapiens; conditions: read-out: Kd(app)
Procedure, shortened: (§2)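 Microscale thermophoresis with Cy5-labeled RNA (5 nM) folded in 8 mM Na2HPO4 pH 7.0, 185 mM NaCl, 1 mM EDTA at 60 °C for 5 min, then slowly cooled. The RNA was added to 1:1 serial compound dilutions in the same buffer, giving 0.05% Tween-20 final, and held 30 min at room temperature. Kd was fit to a quadratic binding equation; values are the mean of two independent experiments.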

[6] = Binding affinity to Base-paired RNA (unknown origin) assessed as dissociation constant incubated for 30 mins by microscale thermophoresis; design: species or system Homo sapiens; procedure, shortened: as §2
[7] = test system: Fibroblast; assay: Inhibition of r(CCUG)12-MBNL1 complex formation in DM2-patient derived fibroblast assessed as reduction in complex in nuclear foci per cell at 5 uM by immunofluorescence imaging analysis; format: tissue-based; conditions: Homo sapiens
[8] = test system: Fibroblast; assay: Effect on MAP4K4 exon 22a splicing in DM2-patient derived fibroblast; format: tissue-based; conditions: Homo sapiens
[9] = test system: Fibroblast; assay: Reduction in CNBP intron 1 level in DM2 patient derived fibroblast at 5 uM by RT-qPCR analysis; format: functional, tissue-based; conditions: Homo sapiens
Procedure, shortened: (§3)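 DM2 patient fibroblasts (DMEM, 20% FBS) were treated at 40% confluency for 48 h. Total RNA was then extracted and transcript levels were measured by RT-qPCR, normalized to GAPDH (n = 6 replicates per concentration, 2 independent experiments).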

[10] = test system: Fibroblast; assay: Reduction in CNBP intron 1 level in DM2 patient derived fibroblast at 1 uM by RT-qPCR analysis; format: functional, tissue-based; conditions: Homo sapiens; procedure, shortened: as §3
[11] = test system: Fibroblast; assay: Effect on CNBP mature mRNA level in DM2 patient derived fibroblast at 0.2 to 5 uM by RT-qPCR analysis; format: functional, tissue-based; conditions: Homo sapiens, dose 0.2-5 µM; procedure, shortened: as §3
[12] = test system: Fibroblast; assay: Effect on CNBP mature mRNA level in wild type human fibroblast at 0.2 to 5 uM by RT-qPCR analysis; format: functional, tissue-based; conditions: dose 0.2-5 µM
Procedure, shortened: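 Wild-type GM07492 fibroblasts were grown in MEM with 10% FBS. They were treated at 40% confluency for 48 h, and total RNA was extracted. Transcript level was measured by RT-qPCR normalized to GAPDH (n = 6 per concentration, 2 independent experiments).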

[13] = test system: Fibroblast; assay: Effect on IR exon 11 exclusion in wild type human fibroblast at 0.2 to 5 uM by RT-qPCR analysis; format: functional, tissue-based; conditions: dose 0.2-5 µM

SMILES: Cc1ccc2nc(Nc3ccc4nc(C)sc4c3)nc(NCCCO)c2c1
- IC50 [1]: 2 µM
- Activity [2]: 30%
- Activity [3]: Non-Toxic
- Activity [4]: 33%
- Kd [5]: 0.192 µM
- Kd [6]: > 20 µM
- inhibition [7]: 30%
- Activity [8]: inactive
- Activity [9]: Active
- Activity [10]: Active
- Activity [11]: inactive
- Activity [12]: inactive
- Activity [13]: inactive
